VIM-2 inhibitor = VIM-2 metallo-beta-lactamase inhibitors, primary screen, biochemical, epi-absorbance readout, Pseudomonas aeruginosa enzyme; purified VIM-2, nitrocefin hydrolysis, epi-absorbance fluorescence; inhibition, % at 5.6 µM; hit rate 0.89% among 290,000; AID 1527, 2009;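 active means inhibition above the mean of all tested compounds plus 3 SD, cutoff set per screening run, cut at about 7.5% in these data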;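 further: red hydrolysis product quenches plate fluorescence so inhibitors raise well fluorescence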
procasp7 counter = procaspase-7 activators, primary screen, counter-screen for procaspase-3 activator project, biochemical, absorbance, HTS, human; hit rate 0.093% among 330,000; AID 463210, 2010; Caspase-7 (Homo sapiens), P55210; recombinant procaspase-7, Ac-DEVD-pNA absorbance 405 nm; D23A/D198A/D206A triple mutant, cannot self-cleave; scale: DMSO 0, 5 µM enzyme 100; activation, % at 8.5 µM;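 active means percent activation above the screen-wide mean plus 3 SD, cut at about 25% in these data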
Target sequence (P55210 whole entry D23A/D198A/D206A): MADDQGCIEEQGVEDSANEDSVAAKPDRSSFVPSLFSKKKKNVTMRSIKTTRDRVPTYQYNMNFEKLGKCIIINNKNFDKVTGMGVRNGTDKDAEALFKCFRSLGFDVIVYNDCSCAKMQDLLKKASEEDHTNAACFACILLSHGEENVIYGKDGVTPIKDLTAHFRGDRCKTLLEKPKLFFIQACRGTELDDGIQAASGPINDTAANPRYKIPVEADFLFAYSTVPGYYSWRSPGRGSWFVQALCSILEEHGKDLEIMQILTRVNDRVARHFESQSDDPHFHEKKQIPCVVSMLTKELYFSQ
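signal = Epi-absorbance of released pNA at 405 nm, two timepoints | assay system = Uncleavable procaspase-7 mutant enzyme | reagent = Ac-DEVD-pNA substrate, 400 µM as added | times = 1 h enzyme–compound preincubation and 2 h substrate reaction, both 25 °C | benchmarks = low DMSO alone, high DMSO plus 5 µM PC-7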
procasp3 activ = activators of human procaspase-3 D3A mutant, primary screen, biochemical, absorbance, PC-3 D3A mutant, single concentration; recombinant procaspase-3 D3A, Ac-DEVD-pNA absorbance 405 nm; activation, % at 8.5 µM; AID 463141, 2010; Caspase-3 (Homo sapiens), P42574; hit rate 0.11% among 330,000;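 active means activation above the mean of all tested compounds plus 3 SD, cut at about 21% in these data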
Target sequence (P42574 whole entry D9A/D28A/D175A): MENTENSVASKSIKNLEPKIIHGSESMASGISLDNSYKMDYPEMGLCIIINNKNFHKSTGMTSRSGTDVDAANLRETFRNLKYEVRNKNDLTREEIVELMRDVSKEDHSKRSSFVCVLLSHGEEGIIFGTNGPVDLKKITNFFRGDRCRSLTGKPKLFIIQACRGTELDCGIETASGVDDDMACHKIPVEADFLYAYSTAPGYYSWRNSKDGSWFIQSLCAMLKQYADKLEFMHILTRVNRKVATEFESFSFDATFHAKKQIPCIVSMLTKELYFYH
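Test system: Procaspase-3 D3A mutant; medium: Zinc-free HEPES/NaCl buffer with 0.01% Triton X-100 at pH 7.4; reagent: DEVD-pNA substrate; doses: one concentration, 8.5 µM nominal, 0.8% DMSO; times: 1 h preincubation plus 2 h reaction at 25 °C; signal: Epi-absorbance at 405 nm of released p-nitroaniline, 0 and 120 min; replicates: singlicate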
IMP-1 inhibitor = IMP-1 metallo-beta-lactamase inhibitors, primary screen, biochemical, epi-absorbance readout, Pseudomonas aeruginosa enzyme; metallo-beta-lactamase IMP-1 (Pseudomonas aeruginosa); purified IMP-1, nitrocefin hydrolysis, epi-absorbance fluorescence; inhibition, % at 5.6 µM; hit rate 0.45% among 290,000; AID 1556, 2009;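 active means inhibition above the mean plus 3 SD of all compounds in the same screening run, cut at about 4.5% in these data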
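System: purified IMP-1 / Input: IMP-1 dispensed at 0.2 nM / Medium: 50 mM HEPES pH 7.1, 50 µM ZnSO4, 0.05% Brij 35 / Timing: 15 min enzyme–compound preincubation, then 25 min nitrocefin reaction, 25 °C / Technique: plate fluorescence quenching by hydrolysis product, ex 480/em 530 nm / Repeats: singlicate testing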
Neddyl block = inhibitors of cullin neddylation, primary screen, biochemical, TR-FRET, uHTS, NAE and Ubc12 | NEDD8-conjugating enzyme Ubc12 (Homo sapiens) + NEDD8-activating enzyme E1 regulatory … | calls only at 25 µM | hit rate 0.58% among 360,000; in the data active means inhibition above about 36%
PolyA inh = polyadenylation inhibitors in yeast reporter cells, primary screen, luminescence, S. cerevisiae; activity score, % at 12 µM; S. cerevisiae SKY197-pL101 polyadenylation reporter, beta-gal luminescence; efflux-impaired pdr1/pdr3 knockout yeast; score 100 = 6 SD above DMSO; AID 1875, 2009; hit rate 0.02% among 300,000;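 active means lowest replicate activity score at least 50, where 100 means six control SD above control mean; inconclusive means lowest score under 50 but half or more replicates reach 50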;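 further: yeast exposed to compound for 9 h at 30 °C; higher score means more reporter readthrough which indicates perturbed polyadenylation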
Neddyl conf = blockade of NEDD8 conjugation to cullin – biochemical, TR-FRET, single concentration, confirmation. calls only at 25 µM. TR-FRET cullin neddylation biochemical assay. shares compounds with Neddyl block. AID 652217, 2013. hit rate 13% among 1,800; in the data active means inhibition above about 40%;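 further: neddylation substrate is the cullin 1 ring ligase complex with SKP2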
Each line names hits and unclear results; the compound was inactive in the other large screens (follow-up assays come after a bar, where shown). Sampled rows, rich in hits. Any-hit rate of the full collection: about 1.7%.

Cc1c(OC(C(=O)O)c2ccccc2)ccc2c1oc(=O)c1ccccc12 (stereo unspecified)	none (not shown: Neddyl block)
O=C(Cn1cnc(S(=O)(=O)N2CCCCC2)c1)Nc1ccc(OC(F)(F)F)cc1	none
CCOc1ccccc1N(CC(=O)OC)S(C)(=O)=O	IMP-1 inhibitor 4.9
O=C1Nc2ccccc2N(C(=O)c2c(F)cccc2F)C1c1nc2ccccc2[nH]1 (stereo unspecified)	Neddyl block active (no result: VIM-2 inhibitor, procasp7 counter, procasp3 activ, IMP-1 inhibitor, PolyA inh)
CCN1CCCC1CNC(=O)c1ccc2c(=O)n(CCOC)c(=O)[nH]c2c1 (stereo unspecified)	Neddyl block active | Neddyl conf inactive
CCOC(=O)C1=C(C)NC(C)=C(C(=O)OCC)C1C(=O)OCC(=O)NCCc1ccc(S(N)(=O)=O)cc1	Neddyl block active (no result: VIM-2 inhibitor, IMP-1 inhibitor) | Neddyl conf inactive
Cc1c(C(C)NC(=O)c2cc(COc3cccc4cnccc34)on2)cnn1C (stereo unspecified)	Neddyl block active | Neddyl conf active
CC(C)(C)c1ccc(-n2nc(C(N)=O)c(O)cc2=O)cc1	none
Nc1ccc(C(=O)N/N=C/c2sc(N3CCOCC3)nc2-c2ccccc2)cc1	Neddyl block active | Neddyl conf inactive
O=C1Nc2ccccc2N2CCCC12 (stereo unspecified)	none (no result: Neddyl block)
CC(C)(C)c1ccc(/C=C2\CCn3c2nc2cc(C(=O)O)ccc2c3=O)cc1	Neddyl block active | Neddyl conf active
COc1ccccc1Cn1c(=O)oc2ccccc21	none (no result: VIM-2 inhibitor, procasp7 counter, procasp3 activ, IMP-1 inhibitor, PolyA inh)
COc1ccc2cc3cc(C(=O)NCCN4CCc5ccccc5C4)sc3nc2c1	Neddyl block active | Neddyl conf inactive
N#Cc1nc(-c2ccccc2F)oc1NCCc1ccccn1	Neddyl block active (no result: VIM-2 inhibitor, IMP-1 inhibitor) | Neddyl conf inactive
Cc1ccc(SCCNC(=O)c2ccc(CN3CCOCC3)cc2)cc1	none
COc1cc(/C=C/C(=O)OC(C)C(=O)NC2CCCCC2C)cc(Cl)c1OC (stereo unspecified)	Neddyl block active (no result: VIM-2 inhibitor, IMP-1 inhibitor) | Neddyl conf inactive
CCOc1ccc(CCNC(=O)c2cccc(S(=O)(=O)N3CCCC3)c2)cc1OCC	none (no result: VIM-2 inhibitor, IMP-1 inhibitor)
COc1ccc(CC(=O)OCC(=O)N2N=C(c3ccccc3)CC2c2ccc(OC)cc2)cc1 (stereo unspecified)	none
CCCc1cc(=O)oc2c(C)c(OC(C)C(=O)NCc3ccccn3)ccc12 (stereo unspecified)	none
CCCCCNc1nc(N2CCCC2)c2c(c1C#N)CCN(C)C2	Neddyl block active | Neddyl conf inactive
Cc1cc(C(=O)O)ccc1-c1ccc(/C=C2\SC(=O)N(CC(=O)Nc3ccc4c(c3)OCO4)C2=O)o1	IMP-1 inhibitor 8.0 (no result: procasp7 counter, procasp3 activ, PolyA inh)
COc1ccc(CC(=O)N/N=C\c2cc(Br)c(O)c(Br)c2)cc1	Neddyl block active (no result: procasp7 counter, procasp3 activ) | Neddyl conf active
COc1cc2sc3cc(NCC[C@@H]4CCCN4C)ccc3c(=O)c2cc1OC	none (no result: VIM-2 inhibitor, IMP-1 inhibitor, PolyA inh)
CC1CC(=O)Nc2ccccc2N1C(=O)CSc1nnnn1C(C)C (stereo unspecified)	none (no result: VIM-2 inhibitor, IMP-1 inhibitor, PolyA inh)
CCNc1ccccc(C(=O)/C=C/c2ccc3c(c2)OCO3)c1=O	none
C[n+]1ccc(/C=C/c2c[nH]c3ccc(F)cc23)cc1	IMP-1 inhibitor 4.6 (no result: procasp7 counter, procasp3 activ)
CNC(=O)COc1ccc(-c2nn(C)c(=O)c3ccccc23)cc1	none
CCCn1c(C)nc2c(c1=O)c1nc3ccccc3nc1n2CCc1ccccc1	none (no result: procasp7 counter, procasp3 activ, Neddyl block, PolyA inh)
COc1ccc(OC)c2[nH]c(=O)c(CCNC(=O)c3ccc4c(c3)OCO4)cc12	Neddyl block active | Neddyl conf inactive
CCN(CC)C(=O)CSc1nc(-c2cccs2)cc(-c2cccs2)c1C#N	none
Cc1ccc(C(=O)O)cc1-c1ccc(/C=C2\SC(=O)N(CC(=O)Nc3ccccc3)C2=O)o1	none
COc1cc(/C=N/n2nnnc2N)cc(OC)c1OC	Neddyl block active | Neddyl conf inactive
CC(Oc1ccc2c3c(c(=O)oc2c1)CCC3)C(=O)N[C@@H](Cc1ccccc1)C(=O)O (stereo partly specified)	none
CC1CCc2c(C(=O)Nc3nccs3)csc2C1 (stereo unspecified)	none
O=C(c1ccc(C#Cc2ccccc2)o1)N1CCN(c2ccccn2)CC1	none
COc1cc2c(cc1OC)C1=C(C#N)COCN1CC2	Neddyl block active | Neddyl conf inactive
Cc1ccc(S(=O)(=O)Cc2ccc(C(=O)N3CCC(C(N)=O)CC3)o2)cc1	none
COCc1cc(/C=N\NC(=O)Cc2ccc(OC)cc2)ccc1OC	none
CCCSc1nc2cc(C)c(C)cc2n1CC(O)CO (stereo unspecified)	none
Cc1cccn2c(=O)c(C=Nc3ccccc3)c(NCCO)nc12	Neddyl block active | Neddyl conf inactive
CCOC(=O)C1CCCN(c2cc(C)nc3cc(-c4ccc(F)cc4)nn23)C1 (stereo unspecified)	Neddyl block active | Neddyl conf inactive
Cc1ccc2c(c1)c1ncnc(N3CCOCC3)c1n2C	VIM-2 inhibitor 7.7 (not shown: Neddyl block)
COc1ccc(-c2nc3scc(-c4ccc(OC)c(OC)c4)c3c(=O)o2)cc1	IMP-1 inhibitor 5.0
CCOC(=O)c1c(NC(=O)C2CCCO2)sc(C)c1C (stereo unspecified)	none
CC(=Nc1ccc(Br)cc1)c1sc2ccccc2c1O	none (not shown: Neddyl block)
COc1ccc(-c2[nH]ncc2CN(C)C(C)c2ccon2)c(OC)c1 (stereo unspecified)	none
CCOC(=O)C1=C(C)NC(C)=C(C(=O)OCC)C1C(=O)OCC(=O)NC(C)c1ccccc1 (stereo unspecified)	Neddyl block active (not shown: VIM-2 inhibitor, procasp7 counter, procasp3 activ, IMP-1 inhibitor, PolyA inh)
Cc1ccc2nc(C)cc(C(=O)OCC(=O)Nc3cccnc3Cl)c2c1	Neddyl block active | Neddyl conf inactive
Cc1nc(S(=O)(=O)N2CCOCC2)c(C#N)c(C)c1Cl	none
Cc1nc2sc(C)c(C)c2c(=O)[nH]1	none

Screening results: PubChem, several laboratories
